Source: ChEMBL document CHEMBL3352721, “Identification, optimization, and pharmacology of acylurea GHS-R1a inverse agonists” (J Med Chem, 2014)
Calls of active or inactive are those of the source. The rule behind the calls is not given here.

Assays:
MDR1 = assay: Apparent permeability in MDCK cells expressing MDR1 at 10 uM assessed as apical to basolateral side transport; type: ADME, cell-based, Canis lupus familiaris; settings: dog
How it was run: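 MDCK-MDR1 monolayers incubated with compound at 10 µM; permeability measured in both A→B and B→A directions, giving Papp A-B (x10^6 cm/s) and the efflux ratio.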

[1] = Oral bioavailability in beagle dog at 2 mg/kg; type: ADME, organism-based, Canis lupus familiaris; settings: in vivo
How it was run: (§1)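 Oral gavage in male HW rats, beagle dogs or CD-1 mice, vehicle Pluronic F127 in water. EDTA plasma was collected over 24 h and quantified by LC/MS/MS after acetonitrile precipitation. Cmax and bioavailability were obtained by non-compartmental analysis against IV data.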

[2] = Volume of distribution at steady state in Han-Wistar rat at 2 mg/kg, iv; type: ADME, organism-based; parameters: dose 2 mg/kg, route intravenous; settings: in vivo, read-out: Vdss
How it was run: (§2)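 Male HW rats, beagle dogs or CD-1 mice received an IV bolus in 5% DMSO/95% hydroxypropyl-β-cyclodextrin (30% w/v). EDTA plasma was sampled over 24 h and assayed by LC/MS/MS after acetonitrile protein precipitation. CL and Vss were obtained by non-compartmental analysis.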

[3] = Unbound fraction in CD1 mouse plasma; type: ADME, cell-free
Mus musculus [4] = assay: Reduction in free feeding level in po dosed C57Bl6j mouse free feeding model measured over 24 hrs period; type: functional, organism-based
How it was run: (§3)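 Male mice (C57Bl6j, GHSr1-/- or wild-type littermates) were acclimatized 3 weeks to reversed light-dark, then individually housed 7 days and grouped (n=10-12) by baseline intake and body weight. Suspensions in 1% Pluronic F127 or vehicle were gavaged at 10 mL/kg about 1 h before dark onset. Pre-weighed food was reweighed at 2, 4, 6 and 24 h.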

[5] = molecular target: Sodium-dependent dopamine transporter (Homo sapiens, UniProt Q01959); assay: Inhibition of DAT (unknown origin)
[6] = Displacement of [125I]human ghrelin from mouse GHS-R1a expressed in HEK cell membranes after 60 mins by gamma counting method; settings: hek293
How it was run: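 HEK cell membranes stably overexpressing mouse or rat GHS-R1a (4 µg/well) incubated 60 min at rt with 20 pM [125I]human ghrelin and competing compound. Buffer: 50 mM Tris-HCl, 5 mM MgCl2, 0.01% BSA, pH 7.4, plus 10 µM methyl arachidonyl fluorophosphonate. Stopped by filtration over PEI-soaked GF/C filters with ice-cold washes, then gamma counting. IC50 is the mean of ≥2 independent determinations.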

[7] = Unbound fraction in beagle dog plasma; type: ADME, cell-free, Canis lupus familiaris
[8] = Cmax in CD1 mouse at 2 mg/kg, po by LC-MS/MS method; type: ADME, organism-based; parameters: dose 2 mg/kg, route oral; settings: in vivo; how it was run: as §1
[9] = Cmax in beagle dog at 2 mg/kg, po; type: ADME, organism-based, Canis lupus familiaris; parameters: dose 2 mg/kg, route oral; settings: in vivo; how it was run: as §1
Rattus norvegicus = assay: (§4) Oral bioavailability in Han-Wistar rat at 2 mg/kg; type: ADME, organism-based; settings: in vivo; how it was run: as §1
[10] = Volume of distribution at steady state in beagle dog at 2 mg/kg, iv; type: ADME, organism-based, Canis lupus familiaris; parameters: dose 2 mg/kg, route intravenous; settings: in vivo, read-out: Vdss; how it was run: as §2
Mus musculus [11] = assay: Reduction in free feeding level in po dosed C57Bl6j mouse free feeding model measured in first 6 hrs; type: functional, organism-based; how it was run: as §3
Mus musculus [12] = assay: Reduction in free feeding level in po dosed GHS-R1a knock out C57Bl6j mouse free feeding model measured over 6 hrs; type: functional, organism-based; how it was run: as §3
[13] = Clearance in Han-Wistar rat at 2 mg/kg, iv; type: ADME, organism-based; parameters: dose 2 mg/kg, route intravenous; settings: in vivo; how it was run: as §2
[14] = Volume of distribution at steady state in CD1 mouse at 2 mg/kg, iv; type: ADME, organism-based; parameters: dose 2 mg/kg, route intravenous; settings: in vivo, read-out: Vdss; how it was run: as §2
[15] = Cmax in Han-Wistar rat at 2 mg/kg, po; type: ADME, organism-based; parameters: dose 2 mg/kg, route oral; settings: in vivo; how it was run: as §1
[16] = Cmax in CD1 mouse at 7 mg/kg, po; type: ADME, organism-based; parameters: dose 7 mg/kg, route oral; settings: in vivo; how it was run: as §1
[17] = Unbound fraction in Han-Wistar rat plasma; type: ADME, cell-free
[18] = molecular target: Neuronal acetylcholine receptor subunit alpha-4 (Homo sapiens, UniProt P43681); assay: Inhibition of alpha4 nAChR (unknown origin)
[19] = Lipophilicity, logD of the compound; type: physicochemical; settings: octanol/water
[20] = molecular target: Voltage-gated inwardly rectifying potassium channel KCNH2 (Homo sapiens, UniProt Q12809); assay: Inhibition of human ERG at 33 uM
[21] = Oral bioavailability in CD1 mouse at 7 mg/kg; type: ADME, organism-based; settings: in vivo; how it was run: as §1
[22] = Clearance in beagle dog at 2 mg/kg, iv; type: ADME, organism-based, Canis lupus familiaris; parameters: dose 2 mg/kg, route intravenous; settings: in vivo; how it was run: as §2
[23] = Clearance in CD1 mouse at 2 mg/kg, iv; type: ADME, organism-based; parameters: dose 2 mg/kg, route intravenous; settings: in vivo; how it was run: as §2
[24] = Ratio of drug level in homogenized brain to plasma in CD1 mouse at 7 mg/kg, po measured after 6 hrs by LC-MS/MS method; type: ADME, organism-based; parameters: dose 7 mg/kg, route oral; settings: read-out: BPR
How it was run: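 CD-1 mice dosed PO in 1% Pluronic F127. Drug was measured in homogenized brain and in plasma 6 h after dosing and expressed as a brain:plasma ratio. The free ratio used free fraction measured in mouse plasma and rat brain (brain slice or brain homogenate).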

[25] = Oral bioavailability in CD1 mouse at 1.3 mg/kg; type: ADME, organism-based; settings: in vivo; how it was run: as §1
[26] = Cmax in Han-Wistar rat at 2 mg/kg, po by LC-MS/MS method; type: ADME, organism-based; parameters: dose 2 mg/kg, route oral; settings: in vivo; how it was run: as §1
Mus musculus [27] = assay: Reduction in free feeding level in po dosed C57Bl6j mouse free feeding model measured during 2 to 6 hrs; type: functional, organism-based; how it was run: as §3
[28] = as §4; type: ADME, organism-based; settings: Han-Wistar, in vivo; how it was run: as §1
[29] = Cmax in CD1 mouse at 1.3 mg/kg, po; type: ADME, organism-based; parameters: dose 1.3 mg/kg, route oral; settings: in vivo; how it was run: as §1
[30] = Ratio of drug level in homogenized brain to plasma in Han-Wistar rat measured 1 hr after iv bolus then iv infusion by LC-MS/MS method; type: ADME, organism-based; settings: read-out: BPR
How it was run: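 Brain:plasma ratio in homogenized brain 1 h after IV bolus followed by IV infusion. The free ratio used free fractions measured in plasma and brain (brain slice method or brain homogenate).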

Mus musculus [31] = assay: Reduction in free feeding level in po dosed C57Bl6j mouse free feeding model measured during 0 to 2 hrs; type: functional, organism-based; how it was run: as §3
[32] = molecular target: Growth hormone secretagogue receptor type 1 (Rattus norvegicus) (UniProt O08725); assay: Displacement of [125I]human ghrelin from rat GHS-R1a expressed in HEK cell membranes after 60 mins by gamma counting method; settings: hek293
Growth hormone secretagogue receptor type 1 (Rattus norvegicus), sequence (O08725 whole entry, looked up): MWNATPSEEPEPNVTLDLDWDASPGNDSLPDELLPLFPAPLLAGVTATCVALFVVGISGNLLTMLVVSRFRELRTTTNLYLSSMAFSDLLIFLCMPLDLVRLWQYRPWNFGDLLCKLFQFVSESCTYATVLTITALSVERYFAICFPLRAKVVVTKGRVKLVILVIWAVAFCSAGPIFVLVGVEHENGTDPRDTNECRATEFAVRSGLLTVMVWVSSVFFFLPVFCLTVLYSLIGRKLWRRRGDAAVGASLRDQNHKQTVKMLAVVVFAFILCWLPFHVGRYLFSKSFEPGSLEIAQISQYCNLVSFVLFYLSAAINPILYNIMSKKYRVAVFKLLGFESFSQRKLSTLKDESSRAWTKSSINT

Neuronal acetylcholine receptor subunit alpha-4, sequence (P43681 whole entry): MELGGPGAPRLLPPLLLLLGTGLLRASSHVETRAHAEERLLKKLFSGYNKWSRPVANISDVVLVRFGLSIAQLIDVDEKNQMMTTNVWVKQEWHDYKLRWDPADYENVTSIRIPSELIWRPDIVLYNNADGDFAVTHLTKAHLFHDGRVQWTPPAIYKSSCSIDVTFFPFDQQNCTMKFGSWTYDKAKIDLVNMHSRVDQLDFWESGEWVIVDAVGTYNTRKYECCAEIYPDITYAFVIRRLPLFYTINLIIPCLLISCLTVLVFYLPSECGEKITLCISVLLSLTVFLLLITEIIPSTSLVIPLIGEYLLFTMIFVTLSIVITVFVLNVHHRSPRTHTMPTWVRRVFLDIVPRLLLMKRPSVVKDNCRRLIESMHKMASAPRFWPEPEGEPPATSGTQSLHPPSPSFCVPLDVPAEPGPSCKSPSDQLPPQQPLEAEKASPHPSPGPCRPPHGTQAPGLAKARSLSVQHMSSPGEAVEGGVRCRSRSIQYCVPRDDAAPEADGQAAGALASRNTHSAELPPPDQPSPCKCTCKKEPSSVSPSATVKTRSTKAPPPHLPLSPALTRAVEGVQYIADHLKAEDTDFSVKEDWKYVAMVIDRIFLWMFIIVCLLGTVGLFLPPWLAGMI
Voltage-gated inwardly rectifying potassium channel KCNH2, sequence (Q12809 whole entry): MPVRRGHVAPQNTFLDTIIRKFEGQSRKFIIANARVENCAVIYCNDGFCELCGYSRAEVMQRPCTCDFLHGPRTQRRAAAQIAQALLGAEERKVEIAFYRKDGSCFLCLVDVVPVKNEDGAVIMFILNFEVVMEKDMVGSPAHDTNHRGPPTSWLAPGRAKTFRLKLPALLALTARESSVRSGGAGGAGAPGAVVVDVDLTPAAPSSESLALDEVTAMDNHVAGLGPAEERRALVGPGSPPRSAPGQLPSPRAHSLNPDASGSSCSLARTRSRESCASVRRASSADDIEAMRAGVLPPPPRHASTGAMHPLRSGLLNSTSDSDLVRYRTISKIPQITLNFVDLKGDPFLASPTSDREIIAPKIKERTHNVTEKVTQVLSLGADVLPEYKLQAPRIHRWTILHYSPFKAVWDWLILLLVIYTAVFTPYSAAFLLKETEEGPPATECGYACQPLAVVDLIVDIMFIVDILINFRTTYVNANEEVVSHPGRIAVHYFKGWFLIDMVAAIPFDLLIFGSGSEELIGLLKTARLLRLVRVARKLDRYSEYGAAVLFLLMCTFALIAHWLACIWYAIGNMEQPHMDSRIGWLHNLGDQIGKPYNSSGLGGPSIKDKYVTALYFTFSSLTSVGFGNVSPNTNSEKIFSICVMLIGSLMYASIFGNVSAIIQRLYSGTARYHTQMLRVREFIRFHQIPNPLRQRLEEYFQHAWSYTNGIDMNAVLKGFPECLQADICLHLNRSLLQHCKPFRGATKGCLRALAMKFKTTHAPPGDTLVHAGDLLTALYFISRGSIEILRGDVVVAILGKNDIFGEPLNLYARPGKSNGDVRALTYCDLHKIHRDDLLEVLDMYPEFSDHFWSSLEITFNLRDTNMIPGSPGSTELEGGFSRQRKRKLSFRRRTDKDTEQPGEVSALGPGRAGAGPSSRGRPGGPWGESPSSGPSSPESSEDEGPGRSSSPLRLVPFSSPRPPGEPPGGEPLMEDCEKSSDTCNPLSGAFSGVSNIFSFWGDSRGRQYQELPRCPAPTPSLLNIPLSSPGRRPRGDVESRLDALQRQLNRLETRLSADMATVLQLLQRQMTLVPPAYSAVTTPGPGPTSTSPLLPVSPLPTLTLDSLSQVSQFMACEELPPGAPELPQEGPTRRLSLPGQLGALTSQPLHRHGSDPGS
Sodium-dependent dopamine transporter, sequence (Q01959 whole entry): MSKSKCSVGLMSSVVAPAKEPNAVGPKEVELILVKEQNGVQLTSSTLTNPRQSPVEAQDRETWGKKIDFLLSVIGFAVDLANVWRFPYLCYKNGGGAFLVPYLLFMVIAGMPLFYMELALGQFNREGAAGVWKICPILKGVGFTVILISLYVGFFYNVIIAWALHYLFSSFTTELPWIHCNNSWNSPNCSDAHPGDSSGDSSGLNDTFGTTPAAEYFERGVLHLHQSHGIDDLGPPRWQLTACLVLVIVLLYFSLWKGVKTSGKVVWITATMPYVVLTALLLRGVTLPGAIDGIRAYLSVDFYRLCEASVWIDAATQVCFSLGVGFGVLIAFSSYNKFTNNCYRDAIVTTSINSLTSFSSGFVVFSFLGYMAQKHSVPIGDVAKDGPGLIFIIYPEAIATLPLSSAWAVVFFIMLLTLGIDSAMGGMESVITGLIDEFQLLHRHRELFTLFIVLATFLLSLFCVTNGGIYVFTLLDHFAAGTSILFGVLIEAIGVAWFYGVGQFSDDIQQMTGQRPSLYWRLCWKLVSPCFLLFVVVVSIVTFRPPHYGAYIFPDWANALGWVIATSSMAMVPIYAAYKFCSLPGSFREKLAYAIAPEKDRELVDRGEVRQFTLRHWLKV

`CN1CCC(S(=O)(=O)c2ccc3nc(NC(=O)NC(=O)c4cc(N5CCOCC5)ccc4Cl)sc3c2)CC1` gave a Papp A→B at 10 µM (MDR1) of 5.4 ×10⁻⁶ cm/s, a bioavailability [1] of 31% and a Vd [2] of 0.7 L/kg. For the same compound, the fraction unbound [3] was 0.009, the Activity (Mus musculus [4]) was “inactive” and the Ki [5] was 290 nM. The IC50 [6] was 39 nM, the fraction unbound [7] was 0.016 and the Cmax [8] was 6500 nM. The Cmax [9] was 1000 nM, the F (Rattus norvegicus) was 171% and the Vd [10] was 0.4 L/kg. The Activity (Mus musculus [11]) was “Active”, the Activity (Mus musculus [12]) was “inactive” and the clearance [13] was 1.9 mL/min/kg. It also gave a Vd [14] of 0.4 L/kg, a Cmax [15] of 4500 nM and a Cmax [16] of 8000 nM. For the same compound, the fraction unbound [17] was 0.002, the Ki [18] was 52 nM and the logD [19] was 2.3. The “inhibition (INH)” value [20] was “Not Active”, the bioavailability [21] was 25% and the clearance [22] was 10 mL/min/kg. It also gave a clearance [23] of 1.8 mL/min/kg and a Kp at 6 h [24] of 0.21.

`CN1CCN(CCCS(=O)(=O)c2ccc3nc(NC(=O)NC(=O)c4cc(N5CCOCC5)ccc4Cl)sc3c2)CC1` gave a Papp A→B at 10 µM (MDR1) of 0.53 ×10⁻⁶ cm/s, a bioavailability [25] of 50% and a bioavailability [1] of 87%. The Vd [2] was 0.9 L/kg, the fraction unbound [3] was 0.006 and the Activity (Mus musculus [4]) was “inactive”. For the same compound, the Cmax [26] was 1200 nM, the IC50 [6] was 1.1 nM and the Activity (Mus musculus [27]) was “inactive”. It also gave a fraction unbound [7] of 0.0078, a Cmax [9] of 11000 nM and a bioavailability [28] of 30%. The Vd [10] was 0.3 L/kg, the clearance [13] was 2.6 mL/min/kg and the Vd [14] was 0.8 L/kg. The Cmax [15] was 580 nM, the fraction unbound [17] was 0.0035 and the logD [19] was 1.7. The Cmax [29] was 1300 nM, the clearance [22] was 0.69 mL/min/kg and the clearance [23] was 2.9 mL/min/kg. For the same compound, the Kp at 1 h [30] was less than 0.03, the Activity (Mus musculus [31]) was “Active” and the IC50 [32] was 3.4 nM.
